In ChEMBL document CHEMBL2021796, “Synthesis and biological evaluation of a series of thieno-expanded tricyclic purine 2'-deoxy nucleoside analogues” (Bioorg Med Chem, 2012) one finds EC50, MCC and IC50 data, which are given here for 3 compounds.

pEC50, pIC50: −log10 of the molar value.

For series [1], the system named is Mammalian orthoreovirus 1. As to the kind of experiment: Antiviral activity against Reovirus-1 infected in african green monkey Vero cells assessed as inhibition of virus-induced cytopathogenicity. It is filed as functional, organism-based. The settings on record: Mammalian orthoreovirus 1, Vero. In outline: (§1)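 Confluent HEL, Vero or HeLa monolayers were infected with 100 CCID50 of virus while exposed to fivefold serial dilutions of compound. Virus-induced cytopathicity was scored when it reached completion in untreated infected controls. The EC50 is the concentration that inhibits cytopathicity by 50%.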

Series [2] has as its system Sindbis virus. Description: Antiviral activity against Sindbis virus infected in african green monkey Vero cells assessed as inhibition of virus-induced cytopathogenicity. It is filed as functional, organism-based. In outline: as §1
For series [3], the system named is Punta Toro virus. As to the kind of experiment: Antiviral activity against Punta Toro virus infected in african green monkey Vero cells assessed as inhibition of virus-induced cytopathogenicity. It is filed as functional, organism-based. In outline:
(§2)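 Confluent HEL, Vero or HeLa monolayers were infected with 100 CCID50 of virus while exposed to fivefold serial dilutions of compound. Virus-induced cytopathicity was scored when it reached completion in untreated infected controls.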

For series [4], the system named is Influenza A virus. Description: Antiviral activity against Influenza A virus H3N2 infected in MDCK cells assessed as inhibition of virus-induced cytopathogenicity. It is filed as functional, organism-based. In outline:
(§3)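 Nearly confluent MDCK cultures were infected while exposed to fivefold serial dilutions of compound. Cytopathicity was scored when it reached completion in untreated infected controls. The EC50 is the concentration that inhibits virus-induced cytopathicity by 50%.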

The test system of series [5] is Influenza A virus. Description: Antiviral activity against influenza A virus H1N1 infected in MDCK cells assessed as inhibition of virus-induced cytopathogenicity. It is filed as functional, organism-based. In outline:
as §3

Series [6] deals with Influenza B virus. As to the kind of experiment: Antiviral activity against influenza B virus infected in MDCK cells assessed as inhibition of virus-induced cytopathogenicity. It is filed as functional, organism-based. In outline:
as §3

Series [7] can be described thus: Cytotoxicity against HEL cells assessed as morphological changes by microscopic analysis. It is filed as cell-based. The following applies: human. In outline: (§4)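 Confluent HEL, Vero or HeLa cultures, or near-confluent MDCK cultures, exposed to fivefold compound dilutions in parallel with the antiviral cytopathicity tests. MCC is the lowest concentration causing microscopically visible alteration of cell morphology.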

A short description of series [8]: Cytotoxicity against human HeLa cells assessed as morphological changes by microscopic analysis. It is filed as cell-based. In outline:
as §4

Series [9] can be described thus: Cytotoxicity against african green monkey Vero cells assessed as morphological changes by microscopic analysis. It is filed as cell-based. The settings on record: chlorocebus sabaeus. In outline: as §4
Series [10] is described as follows: Cytotoxicity against MDCK cells assessed as morphological changes by microscopic analysis. The settings on record: dog. It is filed as cell-based, Canis lupus familiaris. In outline:
as §4

The test system of series [11] is L1210. As to the kind of experiment: Cytostatic activity against mouse L1210 cells after 2 days by coulter counter analysis. The following applies: L1210, 48 h. It is filed as functional, cell-based. In outline:
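L1210 cells at 300,000–500,000 cells/mL were mixed 1:1 with compound dilutions and incubated for 2 days at 37 °C. Cells were counted with a Coulter counter. The IC50 is the concentration that inhibits proliferation by 50%.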

Series [12] relates to Human betaherpesvirus 5. Description: Antiviral activity against Human cytomegalovirus AD169 infected in HEL cells assessed as inhibition of virus-induced cytopathogenicity after 7 days by Giemsa staining-based microscopic analysis. It is filed as functional, organism-based. The settings on record: Human betaherpesvirus 5, AD169, HEL, 168 h. In outline: (§5)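 Confluent HEL fibroblasts infected with strains AD-169 and Davis at 100 PFU per well. After 2 h adsorption, residual virus removed and medium with test compound added, in duplicate. Incubated 7 days at 37 °C. Cytopathogenicity scored microscopically after ethanol fixation and Giemsa staining. EC50 read from graphic plots of % cytopathogenicity versus concentration.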

Series [13] concerns Human betaherpesvirus 5. Description: Antiviral activity against Human cytomegalovirus Davis infected in HEL cells assessed as inhibition of virus-induced cytopathogenicity after 7 days by Giemsa staining-based microscopic analysis. It is filed as functional, organism-based. The following applies: Human betaherpesvirus 5, Davis, 168 h. In outline: as §5
Series [14] concerns Human alphaherpesvirus 3. As to the kind of experiment: Antiviral activity against Varicella zoster virus OKA infected in HEL cells assessed as reduction in viral plaque formation after 5 days relative to control. It is filed as functional, cell-based. The settings on record: Human alphaherpesvirus 3, strain Oka vaccine, 120 h. In outline: (§6)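 Confluent HEL cells were inoculated with 20 PFU VZV per well (Oka wild type or thymidine kinase-deficient 07-1). Residual virus was removed after 2 h and compound dilutions were added in duplicate. The EC50 is the concentration that reduces plaque formation by 50% after 5 days relative to untreated controls.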

Series [15] has as its system Human alphaherpesvirus 3. As to the kind of experiment: Antiviral activity against Varicella zoster virus 07/1 infected in HEL cells assessed as reduction in viral plaque formation after 5 days relative to control. It is filed as functional, organism-based. The settings on record: Human alphaherpesvirus 3, 07/1, HEL, 120 h. In outline: as §6
For series [16], the system named is Human alphaherpesvirus 1. As to the kind of experiment: Antiviral activity against Herpes simplex virus 1 KOS infected in HEL cells assessed as inhibition of virus-induced cytopathogenicity. It is filed as functional, organism-based. The following applies: Human alphaherpesvirus 1, KOS. In outline:
as §1

The subject of series [17] is Human alphaherpesvirus 1. As to the kind of experiment: Antiviral activity against thymidine kinase-deficient Herpes simplex virus 1 infected in HEL cells assessed as inhibition of virus-induced cytopathogenicity. The settings on record: Human alphaherpesvirus 1, HEL. It is filed as functional, organism-based. In outline:
(§7)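 Confluent cell monolayers (Vero for parainfluenza-3, HEL for HSV-1 TK−) inoculated with 100 CCID50 of virus alongside fivefold compound dilutions. Cytopathicity recorded once complete in untreated infected controls. EC50 is the concentration inhibiting virus-induced cytopathicity by 50%.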

For series [18], the system named is Human alphaherpesvirus 2. As to the kind of experiment: Antiviral activity against Herpes simplex virus 2 G infected in HEL cells assessed as inhibition of virus-induced cytopathogenicity. It is filed as functional, organism-based. The settings on record: Human alphaherpesvirus 2, strain G. In outline: as §1
The test system of series [19] is Vesicular stomatitis virus. Description: Antiviral activity against Vesicular stomatitis virus infected in HEL cells assessed as inhibition of virus-induced cytopathogenicity. It is filed as functional, organism-based. In outline: as §2
The test system of series [20] is Vesicular stomatitis virus. Description: Antiviral activity against Vesicular stomatitis virus infected in HeLa cells. It is filed as functional, organism-based. In outline: as §1
The subject of series [21] is Coxsackievirus B4. As to the kind of experiment: Antiviral activity against Coxsackie virus B4 infected in HeLa cells. It is filed as functional, organism-based. The settings on record: Enterovirus B. In outline:
as §2

For series [22], the system named is Respiratory syncytial virus. Description: Antiviral activity against Respiratory syncytial virus infected in HeLa cells. It is filed as functional, organism-based. The settings on record: human respiratory syncytial virus. In outline:
as §1

The test system of series [23] is Human immunodeficiency virus 1. As to the kind of experiment: Antiviral activity against Human immunodeficiency virus 1 3B infected in human CEM cells assessed as inhibition of virus-induced giant cell formation after 4 days by microscopic analysis. The following applies: CCRF-CEM, 96 h. It is filed as functional, organism-based. In outline:
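CEM cells at about 3 × 10^5 cells/cm3 were infected with 100 CCID50/ml of virus and seeded into wells containing compound dilutions. After 4 days at 37 °C, giant cell formation was assessed under the microscope.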

Series [24] concerns Human immunodeficiency virus 2. Description: Antiviral activity against Human immunodeficiency virus 2 ROD infected in human CEM cells assessed as inhibition of virus-induced giant cell formation after 4 days by microscopic analysis. It is filed as functional, organism-based. The settings on record: Human immunodeficiency virus 2, ISOLATE ROD, CCRF-CEM, 96 h. In outline: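 CEM cells (~3 × 10^5 cells/cm3) infected with 100 CCID50 of HIV-2(ROD) per ml and seeded into microtiter wells holding compound dilutions. Incubated 4 days at 37 °C. Giant cell formation examined microscopically.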

For series [25], the system named is Human respirovirus 3. Description: Antiviral activity against Parainfluenza-3 virus infected in african green monkey Vero cells assessed as inhibition of virus-induced cytopathogenicity. It is filed as functional, organism-based. The settings on record: Human respirovirus 3, Vero. In outline:
as §7

The test system of series [26] is Coxsackievirus B4. As to the kind of experiment: Antiviral activity against Coxsackie virus B4 infected in african green monkey Vero cells assessed as inhibition of virus-induced cytopathogenicity. The settings on record: Enterovirus B. It is filed as functional, organism-based. In outline: as §1

Turning to `Nc1nc2c(sc3ncn([C@H]4C[C@H](O)[C@@H](CO)O4)c32)c(=O)[nH]1`, the pEC50 in [1] is less than 4.00; in [2], less than 4.00; in [3], less than 4.00; in [4], less than 6.80; in series [5], less than 6.80; in series [6], less than 6.80. For the same compound, the pEC50 in [12] was less than 4.00; in series [13] it was less than 4.00; in series [14] it was 4.15; in [15], 4.15; in series [16] it was less than 4.00; in series [17] it was less than 4.00. The pEC50 is less than 4.00 in series [18]; less than 4.00 in series [19]; 4.00 in [20]; less than 4.00 in [21]; less than 4.00 in [22]; no more than 3.60 in [23]. Moreover, the pEC50 in [24] was no more than 3.60; in series [25], less than 4.00; in series [26], less than 4.00. For the same compound, the MCC is greater than 100 µM in [7], 100 µM in series [8], 100 µM in series [9] and 0.8 µM in series [10]. The compound further showed a pIC50 in series [11] of 3.84.

As for `Nc1ncnc2c1sc1ncn([C@H]3C[C@H](O)[C@@H](CO)O3)c12`, the pEC50 was 4.00 in [1]; less than 5.40 in series [4]; less than 5.40 in [5]; less than 5.40 in [6]; less than 5.40 in series [12]; less than 5.40 in series [13]. For the same compound, the pEC50 in series [14] is 5.05; in [15], 5.05; in series [16], less than 4.70; in series [17], less than 4.70; in [18] it was less than 4.70; in series [19], less than 4.70. Moreover, the pEC50 was less than 4.00 in series [20]; less than 4.00 in [21]; less than 4.00 in [22]; less than 5.00 in series [23]; less than 5.00 in [24]; less than 4.00 in series [25]. The pEC50 in series [26] was less than 4.00. The MCC in series [7] is no less than 20 µM; in [8], greater than 100 µM; in series [9], greater than 100 µM; in series [10], 20 µM. Also, in series [11], the pIC50 is 4.28.

Take `NC(=O)c1ncn([C@@H]2O[C@H](CO)[C@@H](O)[C@H]2O)n1` [RIBAVIRIN]: the pEC50 in [1] is less than 3.60; in series [2], less than 3.60; in [4] it was 5.29; in series [5] it was 5.64; in series [6] it was 5.35; in series [16], less than 3.60. The pEC50 in series [18] is less than 3.60; in series [20], 4.54; in series [23], less than 4.30; in [24], less than 4.30; in [25], 4.07; in series [26] it was less than 3.60. The MCC in series [7], in [8] and in [9] was greater than 250 µM in each case.
